Reference: PMC7507839 (Investigational new drugs, 2018)
Entries after “also recorded” stand apart in the source; their conditions may differ.

Assays:
c-Met [1] = details: A549 non-small cell lung carcinoma cell line; cited from earlier work
[2] = test system: metastatic or locally advanced solid tumors; experiment: anti-tumor activity; type: in vivo, human
Procedure, shortened: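 Adults with histologically confirmed metastatic or locally advanced solid tumors lacking standard therapy, ECOG 0–1, received test compound twice daily from 50 mg in escalating cohorts. Cycle 1 was 14 days followed by a 1-week holiday, cycles 2–4 were 14 days, and cycles from 5 on were 28 days. RECIST 1.0 imaging at end of cycle 4, then every two cycles. All patients dosed at least once analysed.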

[3] = test system: gastric and non-small cell lung cell lines; details: a number of cell lines; most pronounced in gastric and non-small cell lung cell lines; cited from earlier work
[4] = test system: ovarian cancer cell lines; details: with paclitaxel + carboplatin, multiple ovarian cancer cell lines; cited from earlier work
[5] = test system: non-small cell lung cancer cell lines; details: high c-Met expressing cell lines; cited from earlier work
[6] = plasma pharmacokinetics in patients; type: in vivo, human
c-Met [7] = details: read-out: IC50 towards c-Met; cited from earlier work
tyrosine kinases = details: cited from earlier work
[8] = test system: patients with metastatic or locally advanced solid tumors; experiment: Phase I dose escalation: safety, DLT, MTD; type: in vivo
c-Met [9] = details: GTL-16 gastric cancer cells, cited from earlier work
GTL-16 xenograft = details: twice-daily 100 mg/kg orally, cited from earlier work
medullary thyroid cancer = details: monotherapy; cited from earlier work
[10] = Dose Level 5, 550 mg BID, Fatigue
[11] = Dose Level 6, 750 mg BID, Nausea
[12] = Dose Level 7, 1050 mg BID, Nausea
[13] = Dose Level 7, 1050 mg BID, Vomiting
[14] = Dose Level 8, 1500 mg BID, Elevated ALT
[15] = Dose Level 8, 1500 mg BID, Elevated AST
[16] = Dose Level 8, 1500 mg BID, Elevated Amylase
[17] = Dose Level 8, 1500 mg BID, Hypokalaemia

In the case of `Cn1cc(-c2cnc3ccc4ccc(CS(=O)(=O)NCc5ccccn5)cc4c(=O)c3c2)cn1` [MK-8033, 1-[3-(1-methyl-1H-pyrazol-4-yl)-5-oxo-5H-benzo[4,5]cyclohepta[1,2-b]pyridin-7-yl] -N-(pyridin-2-ylmethyl)methanesulfonamide], the “HGF-induced phosphorylation of c-Met” value (c-Met [1]) is listed as “inhibited”, the “phosphorylation of AKT and ERK1/2” value (c-Met [1]) is listed as “inhibited” and the “median progression-free survival (PFS)” value ([2]; 95% confidence interval 42–115 days) is listed as 57 days. For the same compound, the PFS rate ([2]; at 6 weeks) was 80.4%, the PFS rate ([2]; at 12 weeks) was 15.2% and the “patients with stable disease (SD), %” value ([2]; best response) was 18.2%. For the same compound, the “patients with partial response (PR)” value ([2]; endometrioid adenocarcinoma) was “One”, the “patients with best response of progressive disease (PD), %” value ([2]; human, in vivo) was 71.7% and the “PFS of the responding patient” value ([2]; patient with endometrioid adenocarcinoma) was 846 days. The IC50 for proliferation [3] was “sub-micromolar”, the “cell growth inhibition in combination with chemotherapy” value [4] was “synergized” and the radiosensitization [5] was “radiosensitized”. The “max concentration versus dose” value ([6]; 50 to 1500 mg BID, dose proportionality not assessable) was “appears to increase with dose”, the “Day 14/Day 1 geometric mean accumulation ratios for Cmax” value ([6]; 200 to 1500 mg BID dose range, not conclusive) was 1.2 to 4.2 and the “impact of co-administered omeprazole on steady state Cmax, AUC0–12h and Tmax” value ([6]; Part C, 770 mg BID with or without 20 mg omeprazole, two patients) was “no effect; also recorded: does not appear to strongly impact”. The Tmax ([6]; human, plasma, oral) was 1 to 3 h, the IC50 (c-Met [7]) was 1 nM and the selectivity (tyrosine kinases) was “target multiple tyrosine kinases”. For the same compound, the “No. of Subjects with a DLT” value ([8]; Dose Level 1 (n = 1), 50 mg BID, Total) was 0, the “No. of Subjects with a DLT” value ([8]; Dose Level 2 (n = 1), 100 mg BID, Total) was 0 and the “No. of Subjects with a DLT” value ([8]; Dose Level 3 (n = 3), 200 mg BID, Total) was 0. For the same compound, the “No. of Subjects with a DLT” value ([8]; Dose Level 4 (n = 4), 400 mg BID, Total) was 0, the “No. of Subjects with a DLT” value ([8]; Dose Level 5 (n = 7), 550 mg BID, Fatigue) was 1 and the “No. of Subjects with a DLT” value ([8]; Dose Level 5 (n = 7), 550 mg BID, Total) was 1. For the same compound, the “Number of DLTs Grade 1” value [8, 10] was 0, the “Number of DLTs Grade 2” value [8, 10] was 0 and the “Number of DLTs Grade 3” value [8, 10] was 1. The “Number of DLTs Grade 4” value [8, 10] was 0, the “No. of Subjects with a DLT” value ([8]; Dose Level 6 (n = 18), 750 mg BID, Nausea) was 1 and the “No. of Subjects with a DLT” value ([8]; Dose Level 6 (n = 18), 750 mg BID, Total) was 1. The “Number of DLTs Grade 1” value [8, 11] was 0, the “Number of DLTs Grade 2” value [8, 11] was 1 and the “Number of DLTs Grade 3” value [8, 11] was 0. The “Number of DLTs Grade 4” value [8, 11] was 0, the “No. of Subjects with a DLT” value ([8]; Dose Level 7 (n = 6), 1050 mg BID, Nausea) was 2 and the “No. of Subjects with a DLT” value ([8]; Dose Level 7 (n = 6), 1050 mg BID, Total) was 2. For the same compound, the “No. of Subjects with a DLT” value ([8]; Dose Level 7 (n = 6), 1050 mg BID, Vomiting) was 2, the “Number of DLTs Grade 1” value [8, 12] was 0 and the “Number of DLTs Grade 2” value [8, 12] was 0. The “Number of DLTs Grade 3” value [8, 12] was 2, the “Number of DLTs Grade 4” value [8, 12] was 0 and the “Number of DLTs Grade 1” value [8, 13] was 0. The “Number of DLTs Grade 2” value [8, 13] was 1, the “Number of DLTs Grade 3” value [8, 13] was 1 and the “Number of DLTs Grade 4” value [8, 13] was 0. The “No. of Subjects with a DLT” value ([8]; Dose Level 8 (n = 3), 1500 mg BID, Elevated ALT) was 1, the “No. of Subjects with a DLT” value ([8]; Dose Level 8 (n = 3), 1500 mg BID, Elevated AST) was 1 and the “No. of Subjects with a DLT” value ([8]; Dose Level 8 (n = 3), 1500 mg BID, Elevated Amylase) was 1. For the same compound, the “No. of Subjects with a DLT” value ([8]; Dose Level 8 (n = 3), 1500 mg BID, Hypokalaemia) was 1, the “No. of Subjects with a DLT” value ([8]; Dose Level 8 (n = 3), 1500 mg BID, Total) was 2 and the “Number of DLTs Grade 1” value [8, 14] was 0. For the same compound, the “Number of DLTs Grade 2” value [8, 14] was 0, the “Number of DLTs Grade 3” value [8, 14] was 1 and the “Number of DLTs Grade 4” value [8, 14] was 0. For the same compound, the “Number of DLTs Grade 1” value [8, 15] was 0, the “Number of DLTs Grade 2” value [8, 15] was 0 and the “Number of DLTs Grade 3” value [8, 15] was 1. The “Number of DLTs Grade 4” value [8, 15] was 0, the “Number of DLTs Grade 1” value [8, 16] was 0 and the “Number of DLTs Grade 2” value [8, 16] was 0. The “Number of DLTs Grade 3” value [8, 16] was 1, the “Number of DLTs Grade 4” value [8, 16] was 0 and the “Number of DLTs Grade 1” value [8, 17] was 0. For the same compound, the “Number of DLTs Grade 2” value [8, 17] was 0, the “Number of DLTs Grade 3” value [8, 17] was 0 and the “Number of DLTs Grade 4” value [8, 17] was 1. The “No. of Subjects with a DLT” value ([8]; Part C - (n = 3), 750 mg BID, Total) was 0, the “patients who died during the study” value ([8]; determined by investigators to be unrelated to MK-8033) was “Five” and the “maximum tolerated dose (MTD)” value ([8]; dose level 6, oral) was 750 mg BID. For the same compound, the “recommended phase II dose (RP2D)” value ([8]; dose level 6, acute and chronic toxicity, TITE-CRM) was 750 mg BID, the “Alopecia, All Grades, %” value ([8]; treatment-related, n = 46) was 19.6% and the “Anorexia, All Grades, %” value ([8]; treatment-related, n = 46) was 17.4%. For the same compound, the “Decreased Hemoglobin, All Grades, %” value ([8]; treatment-related, n = 46) was 6.5%, the “Decreased Hemoglobin, Grade ≥ 3, %” value ([8]; treatment-related, n = 46) was 2.2% and the “Diarrhea, All Grades, %” value ([8]; treatment-related, n = 46) was 6.5%. For the same compound, the “Dysgeusia, All Grades, %” value ([8]; treatment-related, n = 46) was 8.7%, the “Dyspepsia, All Grades, %” value ([8]; treatment-related, n = 46) was 6.5% and the “Dyspepsia, Grade ≥ 3, %” value ([8]; treatment-related, n = 46) was 4.3%. The “Elevated ALT, All Grades, %” value ([8]; treatment-related, n = 46) was 17.4%, the “Elevated ALT, Grade ≥ 3, %” value ([8]; treatment-related, n = 46) was 2.2% and the “Elevated AST, All Grades, %” value ([8]; treatment-related, n = 46) was 10.9%. For the same compound, the “Elevated AST, Grade ≥ 3, %” value ([8]; treatment-related, n = 46) was 2.2%, the “Elevated Amylase, All Grades, %” value ([8]; treatment-related, n = 46) was 6.5% and the “Elevated Amylase, Grade ≥ 3, %” value ([8]; treatment-related, n = 46) was 4.3%. The “Elevated Creatinine, All Grades, %” value ([8]; treatment-related, n = 46) was 13.0%, the “Elevated Lipase, All Grades, %” value ([8]; treatment-related, n = 46) was 6.5% and the “Elevated Lipase, Grade ≥ 3, %” value ([8]; treatment-related, n = 46) was 4.3%. For the same compound, the “Fatigue, All Grades, %” value ([8]; treatment-related, n = 46) was 28.3%, the “Fatigue, Grade ≥ 3, %” value ([8]; treatment-related, n = 46) was 2.2% and the “Headache, All Grades, %” value ([8]; treatment-related, n = 46) was 6.5%. For the same compound, the “Hypokalemia, All Grades, %” value ([8]; treatment-related, n = 46) was 6.5%, the “Hypokalemia, Grade ≥ 3, %” value ([8]; treatment-related, n = 46) was 2.2% and the “Lymphopenia, All Grades, %” value ([8]; treatment-related, n = 46) was 8.7%. For the same compound, the “Lymphopenia, Grade ≥ 3, %” value ([8]; treatment-related, n = 46) was 4.3%, the “Nausea, All Grades, %” value ([8]; treatment-related, n = 46) was 21.7% and the “Nausea, Grade ≥ 3, %” value ([8]; treatment-related, n = 46) was 4.3%. The “Vomiting, All Grades, %” value ([8]; treatment-related, n = 46) was 13.0%, the “Vomiting, Grade ≥ 3, %” value ([8]; treatment-related, n = 46) was 2.2% and the “autophosphorylation of c-Met in the C-terminal docking site” value (c-Met [9]; constitutively activated c-MET) was “potently inhibited”. For the same compound, the “downstream signaling events such as ERK1/2 and AKT” value (c-Met [9]) was “inhibited”, the “plasma concentrations relative to IC50 for target inhibition” value (GTL-16 xenograft; mice) was “exceeding the IC50 for target inhibition for 24 h/day” and the tolerability (GTL-16 xenograft; mice) was “well-tolerated”. The “pathway activation and tumor growth” value (GTL-16 xenograft) was “inhibited”.

For `COc1cc2nccc(Oc3ccc(NC(=O)C4(C(=O)Nc5ccc(F)cc5)CC4)cc3)c2cc1OC` [cabozantinib], the IC50 (c-Met [7]) is listed as 1.3 nM and the response rate (medullary thyroid cancer) is listed as 49%.

For `O=C1NC(=O)[C@@H](c2cn3c4c(cccc24)CCC3)[C@@H]1c1c[nH]c2ccccc12` [tivantinib, reference compound], the IC50 (c-Met [7]) is given as 100 nM and the selectivity (tyrosine kinases) is given as “only binds to c-Met”.
